# Cav32 inh = human Cav3.2 channel inhibition, primary screen | B-score at 10 µM | O95180 | Cav3.2-expressing cells, Fluo-4 calcium fluorescence FDSS; hits give low values | actives 4% (n = 100,000);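 active = single-dose well whose peak fluorescence ratio is a statistical outlier from its plate by either plate-standardised score or position-corrected B-score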
# Pyk2 oligo antag = Pyk2 (human) oligomerization antagonism; Q14289; Q293 cells, Pyk2 FERM NanoBiT luminescence; hits give low values; z-score (the deposit names both 25 µM and 10 µM); actives 0.83% (n = 99,000); AID 1347419;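 active = Z-score of -3 or lower, scaled per plate to the spread of control and sample wells; inactive = z-score above -3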;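 note: negative z-score means lost luminescence so less FERM oligomerization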
# PostGolgi yeast = growth inhibition of a yeast mutant, post-Golgi transport screen; post-Golgi transport phenotypic cell assay; inhibition, % at 10 µM; actives 0.9% (n = 98,000); AID 739;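 note: yeast cells grown in 1536-well plates; yeast grown about 18 h at 30C before absorbance read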
# tolC growth inh = blocks growth of E. coli BW25113 tolC mutant | AID 573 | actives 2.2% (n = 65,000) | OD615 | growth inhibition, % at 10 µM (by protocol);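 active = growth inhibition at or above a cutoff equal to the mean over every tested compound plus 3 SD, cut at about 60% in these data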;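 note: growth measured after 20 h incubation at 37 °C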
#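 Test system: E. coli BW25113 ΔtolC::kan bacteria; incubation: 37 °C, 20 h exposure; medium: LB broth supplemented with 50 µg/mL kanamycin; read-out basis: percent growth inhibition; signal: A615 absorbance measurement; compound: 10 µM final, single dose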
# PostGolgi ctrl = growth of the yeast control strain, post-Golgi counter-screen. efflux-deficient yeast background strain, growth absorbance A615, 16 h. inhibition, % at 10 µM. actives 5% (n = 98,000). AID 738
# E coli WT exp = blocks growth of wild type E. coli BW25113 | OD600 absorbance | growth inhibition, % at 100 µM | actives 0.15% (n = 98,000) | AID 710;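 active = growth inhibition above about 50% at one test dose, limit read from the data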;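 note: growth measured after 20 h incubation at 37 °C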
# A number is an active result; i = inactive; nt = no result given. Rows were chosen to be rich in hits. Some 8.7% of all compounds tested hit in one or more screens of this group. Cut-off read from the data, not from the text of the source, unless noted: active = inhibition above about 30%; inactive = the rest.
SMILES,Cav32 inh,Pyk2 oligo antag,PostGolgi yeast,tolC growth inh,PostGolgi ctrl,E coli WT exp
N/C(=N\OC(=O)CCC1CCCCC1)c1ccc([N+](=O)[O-])cc1,nt,i,i,nt,i,i
Cn1c(=O)c2c(nc(SCC(=O)OCc3ccccc3)n2C)n(C)c1=O,i,i,i,i,34,i
CC1CCCCC12NC(=O)N(CC(=O)Nc1sc3c(c1C(N)=O)CCC3)C2=O (configuration not stated),nt,i,i,nt,i,i
COCCn1nnnc1C(c1cccs1)N1CCN(c2cc(C)ccc2C)CC1 (configuration not stated),-4.3,i,i,i,i,i
C=CCn1c(SCC(=O)Nc2cc(C)nn2-c2ccccc2)nnc1C1CCCCC1,i,i,i,i,i,i
O=S(=O)(c1ccccc1)N1CCN(c2cc(-c3ccccc3)nc3ncnn23)CC1,i,-3.8,i,i,i,i
Cn1cc(NC(=O)c2cc(NC(=O)c3cc(NC=O)cn3C)cn2C)cc1C(=O)NCCC(=N)N,i,nt,nt,i,nt,nt
CCCCn1c(SCC(=O)N2c3ccccc3Sc3ccccc32)nc2c1c(=O)n(C)c(=O)n2C,-4.8,i,nt,nt,nt,nt
COCCn1nnnc1C(c1cccs1)N1CCN(c2nc3ccccc3s2)CC1 (configuration not stated),i,-3.4,i,i,i,i
CCn1cc(C(=O)O)c(=O)c2cnc(N3CCN(C(=O)Nc4ccccc4)CC3)nc21,nt,nt,nt,100,nt,nt
Cc1nnc(NC(=O)c2c(-c3ccccc3)noc2C)s1,i,i,i,nt,i,i
COc1ccc(C(=O)n2c(-c3ccco3)nc3ccccc32)cc1,i,i,i,63.7,32.7,i
Cc1ccc(NC(=O)c2nn(C34CC5CC(CC(C5)C3)C4)cc2[N+](=O)[O-])cc1,i,i,79,nt,61,i
COc1ccc(C(=O)O/N=C/c2c(C(F)(F)F)nn(C)c2SCc2ccccc2Cl)cc1,i,i,i,nt,i,i
Cc1ccc(-n2c(-c3ccc(Br)cc3)c[n+]3c2CCc2ccc4cccnc4c2-3)cc1,i,i,i,nt,50,78
CSc1nnc2c3ccccc3n(CCc3ccccc3)c2n1,i,-3.3,i,i,i,i
COC(=O)c1ccc(NC(=O)CCN2CCN(Cc3ccccc3)CC2)cc1,i,i,nt,nt,nt,nt
Cc1ccc(NCc2nnc(SCc3ccc(C#N)cc3)n2Cc2ccco2)c(C)c1,-6.5,i,49,61,40,i
COC(=O)C1=C(CSc2nc3ccccc3o2)NC(=O)NC1c1cc(C)ccc1C (configuration not stated),nt,i,i,86,49,i
Cn1cccc1-c1nc2ccccc2n1Cc1ccccc1,-4.7,i,i,i,i,i
CCOC(=O)C1=C(c2ccccc2)NC(=S)NC1C (configuration not stated),i,i,i,nt,i,i
COc1cccc(CNS(=O)(=O)c2cn(C)cn2)c1,nt,i,i,i,i,i
COc1ccc(OC)c(S(=O)(=O)N(C)CC(=O)N2CCN(c3ccc(F)cc3)CC2)c1,i,i,i,i,i,i
COC(=O)c1cc(OC)c(OC)cc1NC(=O)c1oc2ccccc2c1C,nt,nt,nt,i,nt,nt
COc1ccc(S(=O)(=O)N/N=C(/C)c2cccc(NC(=O)c3ccccc3Cl)c2)cc1,nt,i,i,nt,i,i
SMILES,Cav32 inh,Pyk2 oligo antag,PostGolgi yeast,tolC growth inh,PostGolgi ctrl,E coli WT exp
O=c1[nH]c(=O)n(Cc2ccco2)c2c1C(C(F)(F)F)(C(F)(F)F)N=C(Cc1ccccc1)N2,i,-3.7,i,nt,i,i
CC1C/C(=N\NC(=S)NC(C)C)CC(C)(C)C1 (configuration not stated),i,i,i,nt,i,i
Cc1c(C(=O)Nc2ccc3c(c2)OCO3)sc2ncn(CC(=O)N3CC(C)CC(C)C3)c(=O)c12 (configuration not stated),i,i,i,nt,i,i
O=C(/C=C/c1ccccc1)NCCSc1ccc(Cl)cc1,-4.3,i,i,nt,i,i
CCCCSc1nc(C)c(CC(=O)O)c(=O)[nH]1,i,i,i,i,i,i
CC12C(=O)N(Cc3ccco3)C(=O)C1C1c3ccccc3C2c2ccccc21 (configuration not stated),i,i,i,nt,i,i
CCCOc1ccc(Br)cc1/C=N/O,-4.9,i,i,nt,i,i
COC(=O)c1cccc(NC(=O)c2cccs2)c1C,i,i,i,nt,i,i
Cc1nnc2n(Cc3ccccc3)c(=O)c3c4c(sc3n12)COC(C(C)C)C4 (configuration not stated),i,i,i,i,71.2,i
CCOC(=O)C1CCCN(C(=O)c2cc3c(=O)n(C)c4ccccc4c3n2C)C1 (configuration not stated),3.05,nt,i,i,i,i
O=C1NC(=O)/C(=C\c2ccccc2Oc2ccc(F)c(F)c2)S1,nt,i,i,nt,43,i
O=C(COc1ccc([N+](=O)[O-])cc1)Nc1ccc(C(=O)NCc2cccnc2)cc1,i,i,i,nt,i,i
COc1cc(-c2cc(OC)c3c(C)oc(C)c3c(=O)c2)ccc1O,i,i,i,i,45,i
CC(SCc1ccccc1)C(=O)NN=C1CCN(C)CC1 (configuration not stated),i,i,i,nt,i,i
CC(C)CCOC(=O)/C(=C/c1ccco1)NC(=O)/C=C/c1ccccc1,-5.8,i,i,nt,i,i
Cc1noc(C)c1CSCC(=O)OCc1nc2ccccc2c(=O)n1CC#N,i,i,i,i,i,i
COc1ccc(Nc2ncnc3ccccc23)c(OC)c1,i,i,nt,nt,nt,nt
Cc1n[nH]c(C)c1S(=O)(=O)N(CC(=O)N1CCc2ccccc21)c1ccc(C(C)C)cc1,3,nt,i,i,i,i
CC12CC(NC(=O)N1c1cccc(C(=O)NCc3ccc4c(c3)OCO4)c1)c1cc(Cl)ccc1O2 (configuration not stated),-3.7,i,i,i,i,i
CCC(C)NC(=O)C1CCCN(S(=O)(=O)c2ccc(-n3cnnn3)cc2)C1 (configuration not stated),i,i,i,i,i,i
O=C(c1ccc(N2C(=O)CCC2=O)cc1)N1CCN(c2ccccc2)CC1,i,i,i,i,i,i
COc1ccc(-c2c(C#N)c(N)nc3c2CCc2ccccc2-3)cc1OC,i,nt,i,nt,44,i
Cc1cccc(N2C(=O)CCC2=O)n1,nt,i,nt,nt,nt,nt
CC(C)(C)c1csc(SCC(=O)Nc2ccc(Cl)cn2)n1,i,i,nt,nt,nt,nt
Clc1ccc(SCc2nc3ccccc3[nH]2)cc1,-4.5,i,i,nt,i,i
SMILES,Cav32 inh,Pyk2 oligo antag,PostGolgi yeast,tolC growth inh,PostGolgi ctrl,E coli WT exp
O=C(Cc1cccs1)N1CCN(c2nc(-c3ccc(Cl)cc3)cs2)CC1,i,i,i,i,50.6,i
CCOC(=O)CSc1nc2cc(C(=O)NCc3ccco3)ccc2c(=O)n1C1CCCCC1,i,i,i,i,45,i
CCn1cc(CNC(=O)c2cc(-c3ccccc3OC)nc3ccccc23)c(C)n1,i,i,i,nt,i,i
Clc1ccc(-c2noc(CN3CCCC3)n2)cc1,i,i,i,i,37.1,i
Cc1ccc(OCC(=O)N/N=C\c2c(C)n(C)c3ccccc23)c([N+](=O)[O-])c1,i,i,i,nt,54,i
CCn1c(=O)c2c3c(sc2n2c(=S)[nH]nc12)CCC3,3.61,i,i,nt,i,i
O=S(=O)(c1cccc2c(S(=O)(=O)N3CCCC3)cccc12)N1CCCC1,i,i,i,i,i,i

# Screening results deposited in PubChem by several laboratories.
